WT yeast gro inh = growth inhibition of WT yeast, mitochondrial fusion screen | hit rate 2.1% among 190,000 | inhibition, % at 10 µM | mitochondrial fusion phenotypic screen, WT strain; in the data active means inhibition above about 58%; tested in S. cerevisiae
RBBP9 inhibitor = blocks human serine hydrolase RBBP9. O75884. recombinant RBBP9, FP-Rh probe fluorescence polarization. inhibition, % at 7.94 µM. hit rate 0.2% among 220,000. AID 1515;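 active means inhibition above the campaign mean of all tested compounds plus 3 SD, cut at about 14% in these data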
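System: RBBP9 protein | Quantity: 2.5 µM RBBP9 dispensing solution, before mixing | Reagent: FP-Rh probe, 375 nM dispensing solution | Timing: Enzyme-compound preincubation 30 min, then probe labeling 45 min, 25 °C | Measured by: Fluorescence polarization | Read-out: % inhibition | Replication: One well per compound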
NCF1 inh = inhibitors of human p47phox binding | inhibition, % at 24.7 µM | p47phox/p22phox peptide binding, fluorescence polarization, 2 h | P14598 | hit rate 0.53% among 220,000;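 active means inhibition above about 30%, limit read from the data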
Cl transport mod = KCC2 (human) Cl- transport modulation. KCC2 cells, thallium flux FluoZin-2 fluorescence. AID 1456. B-score of Tl+ flux slope (higher = more flux/activation; lower = inhibition) at 10 µM. hit rate 2.2% among 190,000. Q9H2X9;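 active means thallium flux slope and its plate-corrected score both differing from the plate sample mean at a set confidence after two filtering rounds, in either direction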;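 further: slope of fluorescence scaled to starting intensity during 10 to 20 s after thallium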
Target sequence (Q9H2X9 whole entry, looked up): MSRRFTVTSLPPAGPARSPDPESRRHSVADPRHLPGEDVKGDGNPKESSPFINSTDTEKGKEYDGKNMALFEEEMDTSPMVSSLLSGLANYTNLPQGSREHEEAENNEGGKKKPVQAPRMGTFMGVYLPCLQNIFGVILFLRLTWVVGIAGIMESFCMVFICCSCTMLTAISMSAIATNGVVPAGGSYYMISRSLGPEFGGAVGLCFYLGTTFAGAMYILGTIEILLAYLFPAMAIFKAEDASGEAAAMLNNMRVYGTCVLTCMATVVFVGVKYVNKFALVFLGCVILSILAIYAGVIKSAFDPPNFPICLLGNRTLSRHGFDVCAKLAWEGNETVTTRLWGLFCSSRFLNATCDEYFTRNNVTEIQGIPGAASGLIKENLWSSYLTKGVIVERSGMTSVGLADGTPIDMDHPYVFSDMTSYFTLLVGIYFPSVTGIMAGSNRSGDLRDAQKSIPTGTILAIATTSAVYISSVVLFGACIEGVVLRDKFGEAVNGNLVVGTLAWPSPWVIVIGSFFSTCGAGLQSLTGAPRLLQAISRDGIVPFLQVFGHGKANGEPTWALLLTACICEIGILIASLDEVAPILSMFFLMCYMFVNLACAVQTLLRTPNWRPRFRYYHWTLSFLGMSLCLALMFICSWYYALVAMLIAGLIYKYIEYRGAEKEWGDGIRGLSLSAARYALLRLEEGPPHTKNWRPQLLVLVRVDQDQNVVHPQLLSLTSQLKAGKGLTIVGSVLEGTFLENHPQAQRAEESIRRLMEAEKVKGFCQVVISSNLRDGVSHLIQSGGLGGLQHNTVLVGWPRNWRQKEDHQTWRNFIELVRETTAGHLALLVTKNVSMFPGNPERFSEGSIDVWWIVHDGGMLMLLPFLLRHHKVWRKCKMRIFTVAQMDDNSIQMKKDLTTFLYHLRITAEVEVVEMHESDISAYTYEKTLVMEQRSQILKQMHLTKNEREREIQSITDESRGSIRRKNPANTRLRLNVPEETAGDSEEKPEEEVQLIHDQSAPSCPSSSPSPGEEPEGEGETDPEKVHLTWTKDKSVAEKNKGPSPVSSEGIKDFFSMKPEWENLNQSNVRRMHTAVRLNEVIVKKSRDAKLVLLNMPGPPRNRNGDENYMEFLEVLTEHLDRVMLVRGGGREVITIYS
14-3-3 Bad inh = disrupts binding of bovine 14-3-3 zeta to phospho-Bad peptide | P63103 | inhibition, % at 21.7 µM | TR-FRET 14-3-3zeta/Dy647-pBad peptide displacement, 1 h | hit rate 0.71% among 220,000 | AID 781;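 active means inhibition above about 70%, limit read from the data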
ROMK primary = human ROMK K+ channel modulation, primary screen. P48048. Tet-inducible ROMK, thallium flux fluorescence; actives lie on both sides. B-score at 10 µM. hit rate 2% among 130,000. AID 1918;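 active means signal ratio slope over the read window, or its plate-corrected B-score, at least 3 SD from the plate mean, either direction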;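 further: B-score of the F/F0 ratio slope over 7 to 12 s after thallium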
RBBP9 confirm = human RBBP9 inhibition, confirmation. shares compounds with RBBP9 inhibitor. recombinant RBBP9, FP-Rh probe fluorescence polarization. inhibition, % at 7.94 µM. hit rate 36% among 410. AID 1537;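 active means inhibition above the hit cutoff derived for the primary screen, cut at about 15% in these data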
Numbers stand for hits; . = inactive; / = not tested or not shown; ! = not active in a repeat. This is a sample that favours compounds with a hit; in the whole collection about 5.8% have one here.

SMILES	WT yeast gro inh	RBBP9 inhibitor	NCF1 inh	Cl transport mod	14-3-3 Bad inh	ROMK primary	RBBP9 confirm
COc1cccc(CNC(=O)CN(C)S(=O)(=O)c2cccc3cccnc23)c1	/	21	.	.	.	.	.
Cc1c2cc(O)c(=O)cc-2oc2cc(O)c(O)cc12	.	43!	.	.	93	/	83
O=C(NCC(O)CN1CCOCC1)c1ccc([N+](=O)[O-])cc1 (stereo not drawn)	.	.	.	.	.	.	/
Cc1ccc(CCP(=O)(O)CN2CCOCC2)cn1	.	18	.	.	.	/	.
Oc1ccc(-c2cn3c(n2)SCC3)cc1O	.	21	.	.	.	.	51
CC1=CSC2=NC(=O)/C(=C\c3cccn3-c3ccc([N+](=O)[O-])cc3)C(=N)N12	.	.	.	.	.	.	/
COC(=O)c1ccc(C)c(NS(=O)(=O)c2ccc(OC)cc2)c1	.	.	.	/	.	.	/
O=C(CCCC(=O)N1CCN(c2ccccc2F)CC1)N1CCN(c2ccccc2F)CC1	.	.	.	/	.	.	/
CCC(c1nnnn1Cc1ccco1)N1CCC(C(N)=O)CC1 (stereo not drawn)	.	.	.	.	.	/	/
COc1ccc(S(=O)(=O)N(C(=O)c2ccco2)c2cc3sc(=O)oc3c3ccccc23)cc1	.	29	.	.	.	.	.
CCOc1ccc(S(=O)(=O)N(C(=O)c2ccco2)c2cc3sc(=O)oc3c3ccccc23)cc1	.	30	.	.	.	.	.
CC1(C)NC(=O)NC2(C)NC(=O)NC(C)(C)C12 (stereo not drawn)	.	20	.	.	.	/	.
COc1ccc(Nc2nc3ccccc3nc2NS(=O)(=O)c2ccc(NC(C)=O)cc2)cc1	/	.	.	.	.	/	/
CC1CCCCC1NC(=O)c1ccc(S(=O)(=O)NCc2ccco2)cc1 (stereo not drawn)	.	18	.	.	.	/	.
Cc1cccc2cc(CN(CCCN(C)C)C(=S)NCCc3ccccc3)c(=O)[nH]c12	.	17	.	.	.	.	27
CCOC(=O)CSc1n[nH]c(NC(C)=O)n1	.	.	.	/	.	.	/
CC1CCCC2(C1)NC(=S)N(c1ccccc1)N2 (stereo not drawn)	.	.	.	.	.	/	/
Cn1nc(C(=O)NCc2ccccc2)c2ccccc2c1=O	.	.	.	.	.	/	/
O=C(O)c1ccc(NC2=Nc3cccc4cccc2c34)cc1	/	15	.	.	.	.	.
O=C(COC(=O)/C=C/c1ccc(Cl)cc1)NCCc1ccccc1	.	17	.	.	.	.	.
Nc1nc(-c2ccco2)c(-c2ccco2)s1	.	17	.	.	.	/	.
Cc1ccc(S(=O)(=O)Nc2nc3ccccc3nc2NCC2CCCO2)cc1C (stereo not drawn)	/	.	.	.	.	/	/
CC(C)CCNC(=O)CCCc1ccccc1	.	.	.	.	.	.	/
Cc1cc(O)ccc1Nc1nc2ccccc2nc1Nc1ccc(O)cc1C	.	21	56	/	.	.	.
COc1nc2ccccc2nc1OC	.	.	.	.	.	/	/
SMILES	WT yeast gro inh	RBBP9 inhibitor	NCF1 inh	Cl transport mod	14-3-3 Bad inh	ROMK primary	RBBP9 confirm
CC(C)c1ccc(/C=N/NC(=O)C(=O)NCCCN2CCOCC2)cc1	.	.	.	.	.	.	/
Cc1nc2cc(NC(=O)N(C)c3ccc4ccccc4c3)ccc2o1	.	16	.	.	.	/	.
COC(=O)c1cc([N+](=O)[O-])c(-n2ccnc2)c([N+](=O)[O-])c1	.	.	.	.	.	.	/
CCc1ccccc1NC(=O)CSc1nnc(Cn2nnc3ccccc32)n1C	.	15	.	.	.	.	.
CCCCN(C(=O)c1cc2ccccc2o1)c1c(N)n(CC(C)C)c(=O)[nH]c1=O	.	20	.	.	.	.	.
O=C(NNC(=S)NC1CCCCC1)c1sc2ccccc2c1Cl	.	.	.	.	.	.	/
S=C(Nc1ccccc1)Nc1ccc(OCc2ccc(Cl)cc2Cl)cc1	.	.	.	/	.	/	/
Cc1ccc(S(=O)(=O)N(C(=O)c2ccco2)c2cc3sc(=O)oc3c3ccccc23)cc1	.	40	.	.	.	/	.
OCCN1CCN(c2nc(-c3ccccc3)nc3c2oc2ccccc23)CC1	.	.	.	/	.	.	/
COc1ccc(C(=O)N2CCOC2CNC(=O)C(=O)NCc2ccco2)cc1 (stereo not drawn)	.	.	.	.	.	.	/
Cn1c2c(c(=O)[nH]c1=O)C(c1cccc(O)c1)C1=C(N2)c2ccccc2C1=O (stereo not drawn)	.	.	.	.	.	/	/
CCOC(=O)C1CCN(c2ncnc3c2oc2ccccc23)CC1	.	.	.	.	.	.	/
Cc1cccnc1NC(=S)NC(=O)c1cccs1	.	.	.	/	.	/	/
COc1ccc2c(c1)Sc1ccccc1N2	.	16	.	.	.	.	30
COc1ccccc1NC(=O)c1cc2cc(Br)ccc2cc1O	/	19	.	.	.	.	30
Cc1ccc(OC(=O)CCN2C(=O)c3ccccc3C2=O)cc1C	.	.	.	.	.	.	/
Cn1c(N)c(C(=O)COC(=O)COc2ccc3ccccc3c2)c(=O)n(C)c1=O	.	.	.	.	.	/	/
O=C1CSC(=S)N1/N=C/c1ccc(O)c(O)c1O	/	15	.	.	96	/	27
CCOc1ccc(N=C2NC(=O)S/C2=C\c2ccc(Cl)cc2)cc1	.	.	.	/	.	/	/
CCOc1ccc(S(=O)(=O)Nc2ccc(Cl)cn2)c(C)c1C	.	17	.	.	.	.	.
O=c1c(-c2ccco2)[n+]([O-])c2ccccc2n1OCc1ccccc1F	.	15	.	/	.	.	.
Cc1cc(C(=O)NC(=S)Nc2ccccc2N2CCCC2)ccc1[N+](=O)[O-]	.	.	.	.	.	/	/
CCOC(=O)c1c(C)n(C)c2ccc(OCC(O)CN(CC)CC)cc12 (stereo not drawn)	.	.	.	.	.	/	/
CCOC(=O)CSc1nc(-c2ccccc2)ns1	.	.	.	.	.	.	/
CCOC(=O)C1=C(C)OC(N)=C(C#N)C1c1cccs1 (stereo not drawn)	.	.	.	.	.	.	/
SMILES	WT yeast gro inh	RBBP9 inhibitor	NCF1 inh	Cl transport mod	14-3-3 Bad inh	ROMK primary	RBBP9 confirm
N#Cc1c(NCCCO)nc(-c2ccccc2)c2c1CCCC2	.	.	.	.	/	/	/
Cc1ccc(S(=O)(=O)N(C)C)cc1NC(=O)COC(=O)c1sc2cc(Cl)ccc2c1Cl	/	.	.	.	.	/	/
COCCN=c1scc(-c2cccs2)n1/N=C/c1ccc(O)c(O)c1O	.	36	.	.	.	/	63
Cc1cc(O)ccc1N=Cc1c(C(F)(F)F)[nH][nH]c1=O	.	39	.	.	.	.	.
O=C(c1ccccc1)N1CCN(c2ccc([N+](=O)[O-])cc2-n2cccc2)CC1	/	14	.	.	.	.	.
Cc1noc(C)c1S(=O)(=O)Nc1ccc(C(=O)N2CCC(C)CC2)cc1	.	18	.	.	.	.	.
COc1cc(C2C(C(=O)OC(C)C)=C(C)Nc3[nH]c(=O)[nH]c(=O)c32)ccc1O (stereo not drawn)	.	17	.	.	.	/	.

Screens (PubChem)
